Assay results published in ChEMBL document CHEMBL1145129, “Design, synthesis, and anticancer properties of 4,4'-dihydroxybenzophenone-2,4-dinitrophenylhydrazone and analogues” (J Med Chem, 2003).
Converted amounts (≈) assume the structure as drawn.

How the values were obtained:
Melanoma tumor cell line [1] = assay: In vitro cytotoxicity against Human melanoma tumor cells; Not available.; format: functional, cell-based
Method in brief: (§1)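 Fresh surgical human tumor specimens minced to ≤0.1 mm fragments in RPMI-1640 with 10% FBS, streptomycin and penicillin (10⁶–10⁸ cells/mL), explanted into slide flasks. Exposed 24 h at 37 °C, 5% CO₂, to test agent 0.1–20 μg/mL (≥5 doses over 3 logs), in duplicate. Washed, recultured 7–14 days, fixed, HPF cell counts vs control; IC50 (SD) from percent growth.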

[2] = test system: breast cancer cells (Homo sapiens); assay: In vitro cytotoxicity in Human breast tumor cells
Homo sapiens [3] = species: Homo sapiens; assay: In vitro cytotoxicity against Human lung tumor cells; Not available.; format: functional; method in brief: as §1
Melanoma tumor cell line [4] = assay: In vitro cytotoxicity against Human melanoma tumor cells.; format: functional, cell-based; method in brief: as §1
Colon carcinoma cell [5] = assay: In vitro cytotoxicity was tested in human colon tumor cells; format: functional, cell-based; method in brief: as §1
Homo sapiens [6] = species: Homo sapiens; assay: In vitro cytotoxicity in Human ovary tumor cells; format: functional; conditions: Female gonad; method in brief: as §1
Homo sapiens [7] = species: Homo sapiens; assay: In vitro cytotoxicity against Human lung tumor cells.; format: functional; method in brief: as §1
[8] = In vitro cytotoxicity in FDCP-1 cell line; conditions: Mus musculus, FDC-P1
[9] = In vitro cytotoxicity in B 16 F10 cell line; conditions: Mus musculus, B16-F10
MDA-MB-435 = assay: In vitro cytotoxicity in MDA-MB-435 cell line; format: functional, cell-based; conditions: Homo sapiens
Method in brief: (§2)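 Established tumor lines kept in RPMI-1640 with 10% fetal calf serum and penicillin/streptomycin at 36 °C, 10% CO₂. Seeded 2000–3000 cells/well; hydrazone-containing medium added after 18 h, then 36 h further culture. Viable cells read by MTT absorbance at 570 nm; cytostasis (%) = (1 − A_treated/A_control) × 100.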

[10] = In vitro cytotoxicity in SN 12 PM6 cell line; format: functional, cell-based; conditions: Homo sapiens; method in brief: as §2
[11] = In vitro cytotoxicity in estrogen receptor and progesterone receptor negative Human breast tumor cells; (5+/-2, 0.2+/-0.3); format: functional, cell-based
[12] = In vitro cytotoxicity in KM 12 SM cell line; format: functional; conditions: Homo sapiens, KM12
Method in brief: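 Established lines kept in RPMI-1640 with 10% fetal calf serum and penicillin/streptomycin at 36 °C, 10% CO₂. Cells seeded at 2000–3000 cells/well, hydrazones added at several concentrations after 18 h, and exposed a further 36 h. Viable cells read by MTT absorbance at 570 nm; cytostasis (%) = (1 − A/B)×100 against untreated control.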

Melanoma tumor cell line [13] = assay: In vitro cytotoxicity in Human melanoma tumor cells; (5+/-4, >10); format: functional, cell-based
[14] = In vitro cytotoxicity in estrogen receptor positive progesterone receptor negative Human breast tumor cells; (>5, 0.5); format: functional, cell-based
Homo sapiens [15] = species: Homo sapiens; assay: In vitro cytotoxicity in Human lung tumor cells; (5+/-5, 6+/-5); format: functional
Colon carcinoma cell [16] = assay: In vitro cytotoxicity in Human colon tumor cells; (>12+/-4, >12+/-5); format: functional, cell-based
Homo sapiens [17] = species: Homo sapiens; assay: In vitro cytotoxicity in Human ovary tumor cells; (3+/-3, 4.2+/-4); format: functional; conditions: Female gonad
[18] = test system: breast cancer cells (Homo sapiens); assay: In vitro cytotoxicity in estrogen receptor and progesterone receptor positive Human breast tumor cells; (2.5+/-0.9, 0.5+/-1)
[19] = In vitro cytotoxicity in estrogen receptor negative progesterone receptor positive Human breast tumor cells; (3+/-2, 0.4+/-0.1); format: functional, cell-based
[20] = In vitro cytotoxicity in Human breast tumor cells; format: functional, cell-based; method in brief: as §1
[21] = In vitro cytotoxicity in KM 12L4 cell line; format: functional, cell-based; conditions: Homo sapiens; method in brief: as §2
[22] = In vitro cytotoxicity in K 1735 M2 cell line; format: functional

Row | SMILES | IC50 (Melanoma tumor cell line [1]) | IC50 [2] | IC50 (Homo sapiens [3]) | IC50 (Melanoma tumor cell line [4]) | IC50 (Colon carcinoma cell [5]) | IC50 (Homo sapiens [6]) | IC50 (Homo sapiens [7]) | IC50 [20] | also measured
1 | O=[N+]([O-])c1ccc(N/N=C(\c2ccccc2)c2ccc(O)cc2O)c([N+](=O)[O-])c1 | Not Active | 0.5 µg/mL (≈ 1.27 µM) | Not Active | – | – | – | – | – | –
2 | O=[N+]([O-])c1ccc(N/N=C(\c2ccccc2)c2ccc(O)cc2)c([N+](=O)[O-])c1 | – | 5 µg/mL (≈ 13.2 µM) | Not Active | > 10 µg/mL | 0.5 µg/mL (≈ 1.32 µM) | 0.3 µg/mL (≈ 0.793 µM) | – | – | –
3 | O=[N+]([O-])c1ccc(NN=C(c2ccccc2)c2ccccc2)c([N+](=O)[O-])c1 | – | > 5 µg/mL | – | > 10 µg/mL | – | > 10 µg/mL | > 5 µg/mL | – | –
4 | COc1ccc(C(=NNc2ccc([N+](=O)[O-])cc2[N+](=O)[O-])c2ccc(OC)cc2O)c(O)c1 | Not Active | 1.5 µg/mL (≈ 3.3 µM) | Not Active | – | 4.5 µg/mL (≈ 9.9 µM) | > 5 µg/mL | – | – | –
5 | O=[N+]([O-])c1ccc(NN=C(c2ccc(O)cc2)c2ccc(O)cc2)c([N+](=O)[O-])c1 [SIVIFENE] | – | – | – | – | – | – | – | – | IC50 [8]: 9.1 µg/mL (≈ 23.1 µM); IC50 [9]: 1 µg/mL (≈ 2.54 µM); IC50 (MDA-MB-435): 2.1 µg/mL (≈ 5.33 µM); IC50 [10]: 4 µg/mL (≈ 10.1 µM); IC50 [11]: 12.6 µg/mL (≈ 32 µM); IC50 [12]: 5.4 µg/mL (≈ 13.7 µM); IC50 (Melanoma tumor cell line [13]): 7 µg/mL (≈ 17.8 µM); IC50 [14]: > 10 µg/mL; IC50 (Homo sapiens [15]): 4.9 µg/mL (≈ 12.4 µM); IC50 (Colon carcinoma cell [16]): 15.2 µg/mL (≈ 38.5 µM); IC50 (Homo sapiens [17]): 12.3 µg/mL (≈ 31.2 µM); IC50 [18]: 3.5 µg/mL (≈ 8.88 µM); IC50 [19]: > 10 µg/mL
6 | O=[N+]([O-])c1ccc(/N=N/c2c3cc(O)ccc3c(NNc3ccc([N+](=O)[O-])cc3[N+](=O)[O-])c3cc(O)ccc23)c([N+](=O)[O-])c1 | Not Active | – | – | – | 3.9 µg/mL (≈ 6.5 µM) | – | 1 µg/mL (≈ 1.67 µM) | 2.5 µg/mL (≈ 4.16 µM) | –
7 | O=c1c2cccc3c2c(nn1-c1ccccc1[N+](=O)[O-])-c1ccccc1-3 | – | – | – | 0.4 µg/mL (≈ 1.17 µM) | > 5 µg/mL | > 5 µg/mL | > 5 µg/mL | > 5 µg/mL | –
8 | O=[N+]([O-])c1ccccc1NN=C(c1ccc(O)cc1)c1ccc(O)cc1 | Not Active | 3.9 µg/mL (≈ 11.2 µM) | Not Active | – | 4.7 µg/mL (≈ 13.5 µM) | – | – | – | –
9 | CC(=O)Oc1cccc2c(/N=N/c3ccc([N+](=O)[O-])cc3[N+](=O)[O-])c3cccc(OC(C)=O)c3c(O)c12 | – | – | – | 0.07 µg/mL (≈ 0.139 µM) | 0.16 µg/mL (≈ 0.317 µM) | 0.3 µg/mL (≈ 0.595 µM) | 0.1 µg/mL (≈ 0.198 µM) | 0.04 µg/mL (≈ 0.0793 µM) | IC50 [21]: 0.07 µg/mL (≈ 0.139 µM); IC50 (MDA-MB-435): 0.041 µg/mL (≈ 0.0813 µM); IC50 [10]: 0.021 µg/mL (≈ 0.0416 µM); IC50 [22]: 0.042 µg/mL (≈ 0.0833 µM)
